# Measurements as given in article PMC3169095 (Biochemistry, 2011).
# Columns and labels:
# Assay type in all cases: cell-based
# [1] = target: T1, Piezo1 (Mus musculus, UniProt E2JF22); assay: Outside-out patch recording of pressure-evoked Piezo1 currents
# [2] = test system: TREK-1; assay: Outside-out patch recording of mechanosensitive TREK-1 currents; conditions: extracellular peptide; outside-out patches of cells transfected with TREK-1
# Method in brief: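 HEK293 cells transfected with TREK-1 plasmid (250 ng, FuGENE) were recorded 24-48 h later in outside-out patches at room temperature. Extracellular (mM): 145 NaCl, 5 KCl, 3 MgCl2, 10 HEPES, 0.1 CaCl2, pH 7.3. Internal: 133 KCl, 10 HEPES, 5 EGTA, 3 MgCl2. Pressure pulses came from a high-speed pressure clamp. D and L peptide forms were perfused. Sampling was 10 kHz, filtered at 2 kHz.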
# [3] = target: T1, Piezo1; conditions: 3.0 μM; Piezo1 in HEK293 cells; n=3 S.D.; SD
# T1 sequence (E2JF22 whole entry): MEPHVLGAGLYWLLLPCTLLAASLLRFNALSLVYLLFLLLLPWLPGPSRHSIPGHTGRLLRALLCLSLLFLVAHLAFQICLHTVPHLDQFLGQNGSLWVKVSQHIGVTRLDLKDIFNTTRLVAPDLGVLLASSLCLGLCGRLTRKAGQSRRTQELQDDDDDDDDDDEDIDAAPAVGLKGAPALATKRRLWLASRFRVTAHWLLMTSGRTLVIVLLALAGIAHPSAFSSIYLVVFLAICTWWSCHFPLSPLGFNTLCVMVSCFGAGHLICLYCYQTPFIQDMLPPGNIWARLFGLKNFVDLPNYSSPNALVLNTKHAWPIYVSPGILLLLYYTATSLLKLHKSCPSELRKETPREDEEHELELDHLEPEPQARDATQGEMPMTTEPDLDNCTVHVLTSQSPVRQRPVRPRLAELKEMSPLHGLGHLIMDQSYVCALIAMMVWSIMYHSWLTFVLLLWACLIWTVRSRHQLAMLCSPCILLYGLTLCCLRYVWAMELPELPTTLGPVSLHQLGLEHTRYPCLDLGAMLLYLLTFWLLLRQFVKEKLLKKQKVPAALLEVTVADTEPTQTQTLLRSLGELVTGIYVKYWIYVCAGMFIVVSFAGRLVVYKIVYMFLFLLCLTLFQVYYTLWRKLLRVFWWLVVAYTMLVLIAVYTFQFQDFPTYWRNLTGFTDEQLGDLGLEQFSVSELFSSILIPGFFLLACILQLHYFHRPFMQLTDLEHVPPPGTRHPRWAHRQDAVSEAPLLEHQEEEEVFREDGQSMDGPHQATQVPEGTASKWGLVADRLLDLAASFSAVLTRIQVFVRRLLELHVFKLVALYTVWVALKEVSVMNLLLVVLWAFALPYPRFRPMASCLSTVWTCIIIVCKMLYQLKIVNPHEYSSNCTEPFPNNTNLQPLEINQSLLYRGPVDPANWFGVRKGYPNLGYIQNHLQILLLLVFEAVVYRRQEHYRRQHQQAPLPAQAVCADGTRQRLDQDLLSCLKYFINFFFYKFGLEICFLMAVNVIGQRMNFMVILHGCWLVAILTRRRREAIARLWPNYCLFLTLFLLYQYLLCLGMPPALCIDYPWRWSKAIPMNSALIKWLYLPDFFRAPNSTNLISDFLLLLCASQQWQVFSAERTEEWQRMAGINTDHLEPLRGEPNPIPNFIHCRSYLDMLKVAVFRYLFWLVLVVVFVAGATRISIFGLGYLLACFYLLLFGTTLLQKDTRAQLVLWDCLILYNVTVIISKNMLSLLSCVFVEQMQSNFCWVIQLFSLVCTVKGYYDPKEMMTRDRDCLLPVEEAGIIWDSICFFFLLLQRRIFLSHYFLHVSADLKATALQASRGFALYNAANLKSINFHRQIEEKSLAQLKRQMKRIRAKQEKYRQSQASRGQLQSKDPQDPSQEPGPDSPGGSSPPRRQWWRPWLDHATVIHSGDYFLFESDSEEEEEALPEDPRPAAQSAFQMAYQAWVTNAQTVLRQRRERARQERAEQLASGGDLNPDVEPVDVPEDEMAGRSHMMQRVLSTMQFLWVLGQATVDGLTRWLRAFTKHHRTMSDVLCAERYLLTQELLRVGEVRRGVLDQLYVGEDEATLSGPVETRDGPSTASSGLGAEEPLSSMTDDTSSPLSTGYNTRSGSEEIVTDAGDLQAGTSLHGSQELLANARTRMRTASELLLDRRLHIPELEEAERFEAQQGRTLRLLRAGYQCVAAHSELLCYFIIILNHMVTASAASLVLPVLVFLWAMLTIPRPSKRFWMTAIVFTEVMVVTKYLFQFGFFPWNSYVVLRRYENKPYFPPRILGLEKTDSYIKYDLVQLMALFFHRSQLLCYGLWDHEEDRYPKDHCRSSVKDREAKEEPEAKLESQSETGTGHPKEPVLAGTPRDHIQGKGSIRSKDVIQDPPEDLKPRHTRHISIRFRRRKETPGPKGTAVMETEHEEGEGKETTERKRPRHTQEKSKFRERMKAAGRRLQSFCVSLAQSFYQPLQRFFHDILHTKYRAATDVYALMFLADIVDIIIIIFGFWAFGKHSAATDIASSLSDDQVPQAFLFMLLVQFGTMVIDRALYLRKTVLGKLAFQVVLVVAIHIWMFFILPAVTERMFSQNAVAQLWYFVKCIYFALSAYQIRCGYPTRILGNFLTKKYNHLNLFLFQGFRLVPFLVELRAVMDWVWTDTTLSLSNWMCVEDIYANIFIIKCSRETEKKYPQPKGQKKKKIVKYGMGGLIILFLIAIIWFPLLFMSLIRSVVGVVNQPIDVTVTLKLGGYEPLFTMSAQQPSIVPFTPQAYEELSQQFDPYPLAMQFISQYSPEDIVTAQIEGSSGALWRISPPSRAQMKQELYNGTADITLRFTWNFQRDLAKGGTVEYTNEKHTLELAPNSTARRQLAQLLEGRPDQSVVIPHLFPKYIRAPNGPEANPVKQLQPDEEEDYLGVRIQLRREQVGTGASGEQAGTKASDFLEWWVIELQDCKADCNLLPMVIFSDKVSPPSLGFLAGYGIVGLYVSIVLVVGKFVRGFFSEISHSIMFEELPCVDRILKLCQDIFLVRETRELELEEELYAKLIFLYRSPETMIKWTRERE
Molecule,"mode of inhibition of Piezo1 ([1]; 1 mM applied for 90 seconds to resting outside-out patches, Figure S2 B)","inhibition of peak currents ([1]; outside-out patches, 2.5 μM, n=5, Figure 1C, normalized data)",inhibition of TREK-1 mechanosensitive currents [2],inhibition of whole cell mechanosensitive currents [3]
[H]/N=C(/N)N[C@H]1[C@H](O)[C@@H](O)[C@H](O[C@@H]2O[C@@H](C)[C@](O)(C=O)[C@H]2O[C@@H]2O[C@@H](CO)[C@H](O)[C@@H](O)[C@@H]2NC)[C@@H](N/C(N)=N\[H])[C@@H]1O [streptomycin],open channel blocker,,,
D-GsMTx4,,29 ± 9%,no inhibition,70±6%
